Data reported in PMC5542862 (Microcirculation (New York, N.Y. : 1994), 2017).
Like-named read-outs stand apart in the source and are kept apart here.

Tests used:
[1] = test system: arcade and terminal arterioles of the hamster cheek pouch; type: in vivo; settings: for Effect of muscarinic blockade on vasoactivity (in words): atropine 10^−7 M in tissue bath; for Effect of beta-adrenergic blockade on dilation (in words): propranolol 10^−6M in tissue bath; for Dose range of vasodilation / Control Dose Max dilation / Control (%) Max dilation: quiescent tissue; for Dose range of vasodilation: mucocutaneous microvasculature; for Control Dose Max dilation: 60-second micropipette exposure; for Control (%) Max dilation: at the dose of max dilation
Summary of the method: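 Adult male hamsters were anaesthetised with pentobarbital (70 mg/kg), tracheostomised and kept at 37 °C. The left cheek pouch was superfused with 37 °C bicarbonate-buffered saline and rested 30 min. Test compound was given by micropipette (10–20 μm tip, with FITC-dextran 10−6M) at the arcade–terminal junction for 60 s, then 5 min recovery. One full concentration series per site, 2–4 sites ≥1000 μm apart. Fractional diameter change = (baseline−peak)/baseline; repeated-measures ANOVA.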

[2] = test system: arcade and terminal arterioles of the hamster cheek pouch; test: Hamster cheek pouch intravital microscopy, nitrosative stress model; type: in vivo; settings: for Vasoactive response after stress compared with before (in words): nitrosative stress, agent 10^−4M by micropipette, n=35; for Effect of nitrosative stress on the concentration response (in words): SNP 10^−4M in tissue bath for 2 minutes; for Stress (%) Max dilation: after stress, at the dose of max dilation
Summary of the method: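 Anaesthetised male hamster cheek pouch, superfused with 37 °C bicarbonate saline. Stress: SNP 10−4M washed into the bath for 2 min, with endothelial dysfunction checked by micropipette acetylcholine 10−4M. Test compound was given by micropipette for 60 s with 5 min recovery, 15 min–3 h after stress, at most four exposures per site. Response = (baseline−peak)/baseline from video; repeated-measures ANOVA, unpaired t-test.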

PDGF-BB [3] = settings: Lin, et al., 2014, Zhu; cited from earlier work
PDGF-BB [4] = settings: cited from earlier work; for Kd: read-out: KD for PDGF-BB binding
[5] = test system: arcade and terminal arterioles of the hamster cheek pouch; type: in vivo; settings: 20s, 50 °C, within 500 μm of heat rim
Summary of the method: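 In the superfused cheek pouch of anaesthetised male hamsters, a thermocouple-controlled microcautery Pt wire (300 μm) applied 50 °C for 20 s. After 15 min, micropipette exposures (60 s, 5 min recovery) were mapped to 1000 μm from the heat rim; only sites within 500 μm are reported. Diameter change = (baseline−peak)/baseline from video; repeated-measures ANOVA or unpaired t-test, α 0.05.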

[6] = test system: thermal burn injury progression; settings: rat hot comb model; cited from earlier work
[7] = test system: adult human dermal fibroblasts; settings: cited from earlier work

## CC(=O)OCC[N+](C)(C)C [acetylcholine, reference compound]
[1]; arcade arterioles, acetylcholine 10^−4M with atropine (10^−7 M), mean ± SD, n=26 sites
  Diameter change, fractional change from baseline: 0.03±0.15
[1]; arcade arterioles, acetylcholine 10^−4M, no blocker, mean ± SD, n=26 sites
  Diameter change, fractional change from baseline: 0.50±0.36
[1]; terminal arterioles, acetylcholine 10^−4M with atropine (10^−7 M), mean ± SD, n=26 sites
  Diameter change, fractional change from baseline: 0.03±0.10
[1]; terminal arterioles, acetylcholine 10^−4M, no blocker, mean ± SD, n=26 sites
  Diameter change, fractional change from baseline: 0.49±0.28

## Nc1ncnc2c1ncn2[C@@H]1O[C@H](CO)[C@@H](O)[C@H]1O [adenosine, reference compound]
[2]
  Vasoactive response after stress compared with before (in words): compromised
[1]; arcade arterioles, adenosine 10^−4 M, mean ± SD
  Diameter change, fractional change from baseline: 0.54±0.35
[1]; terminal arterioles, adenosine 10^−4 M, mean ± SD
  Diameter change, fractional change from baseline: 0.60±0.43

## CC(C)NCC(O)c1ccc(O)c(O)c1 (stereo not drawn) [isoproterenol, reference compound]
[1]; arcade arterioles, isoproterenol 10^−7M with propranolol (10^−6M), mean ± SD, n=23 sites
  Diameter change, fractional change from baseline: 0.00±0.11
[1]; arcade arterioles, isoproterenol 10^−7M, no blocker, mean ± SD, n=23 sites
  Diameter change, fractional change from baseline: 0.41±0.3
[1]; terminal arterioles, isoproterenol 10^−6M with carazolol 10^−9M, mean+sem, significant constriction
  Diameter change, fractional change from baseline: −0.50+0.15
[1]; terminal arterioles, isoproterenol 10^−7M with propranolol (10^−6M), mean ± SD, n=23 sites
  Diameter change, fractional change from baseline: 0.01±0.00
[1]; terminal arterioles, isoproterenol 10^−7M, no blocker, mean ± SD, n=23 sites
  Diameter change, fractional change from baseline: 0.43±0.34

## CNC[C@H](O)c1cccc(O)c1 [phenylephrine, reference compound]
[2]
  Vasoactive response after stress compared with before (in words): unaffected
[1]; arcade arterioles, phenylephrine 10^−5M, no blocker, mean ± SD, n=23 sites
  Diameter change, fractional change from baseline: −0.52±0.18
[1]; arcade arterioles, phenylephrine 10^−6M, mean ± SD
  Diameter change, fractional change from baseline: −0.53±0.18
[1]; terminal arterioles, phenylephrine 10^−5M, no blocker, mean ± SD, n=23 sites
  Diameter change, fractional change from baseline: −0.48±0.16
[1]; terminal arterioles, phenylephrine 10^−6M, mean ± SD
  Diameter change, fractional change from baseline: −0.48±0.16

## FN: Full-length plasma fibronectin
[1]; arcade and terminal arterioles, 10^−16–10^−4M by micropipette, N=5–8 per peptide
  Vasoactive response in quiescent tissue (in words): induced only vasodilation
[1]
  Effect of muscarinic blockade on vasoactivity (in words): no effect
[1]; phentolamine 10^−5M plus propranolol 10^−6M
  Effect of combined alpha- and beta-adrenergic blockade (in words): eliminated only the vasodilation with the peptides and not FN
[1]; arcade and terminal arterioles
  Effect of beta-adrenergic blockade on dilation (in words): significantly diminished dilation

## ILRWRPK [P7]
PDGF-BB [3]
  FN/PDGF-BB binding inhibition: 0.1%
PDGF-BB [4]
  Kd: 1000 nM
[2]
  Effect of nitrosative stress on the concentration response (in words): left shift
  Stress (%) Max dilation: 29%
[1]
  Effect of muscarinic blockade on vasoactivity (in words): no effect
  Dose range of vasodilation: 10^−9–10^−8 M
[1]; arcade and terminal arterioles
  Effect of beta-adrenergic blockade on dilation (in words): prevented vasodilation
[1]; terminal arterioles
  Control Dose Max dilation: 10^−8M
  Control (%) Max dilation: 28%

## LRWRPK [P39]
PDGF-BB [3]
  FN/PDGF-BB binding inhibition: 0.0%
[1]; terminal arterioles
  Control (%) Max dilation: 8%

## PSHISKYILRWRPK [EVA-1, epiviosamine-1]
[5]; arcade arterioles
  Dilation at 10^−8M after thermal stress (in words): reversed to constriction
[5]; both arteriolar types
  Response to sub-nanomolar dose after thermal stress (in words): significant vasodilation
[5]; terminal arterioles
  Dilation at 10^−8M after thermal stress (in words): eliminated
PDGF-BB [3]
  FN/PDGF-BB binding inhibition: 95.5%
[6]
  Effect on thermal burn injury progression (in words): limits thermal burn injury progression
PDGF-BB [4]
  Dose range binding PDGF-BB: 10^−8–10^−7 M
  Kd: 200 nM
[2]
  Effect of nitrosative stress on the concentration response (in words): left shift
  Stress (%) Max dilation: 32%
[7]
  Dose conferring survival activity: 10^−7 M
[1]
  Effect of muscarinic blockade on vasoactivity (in words): no effect
  Dose range of vasodilation: 10^−9–10^−8 M
[1]; arcade and terminal arterioles
  Effect of beta-adrenergic blockade on dilation (in words): prevented vasodilation
[1]; terminal arterioles
  Control Dose Max dilation: 10^−9M
  Control (%) Max dilation: 22%

## RWRPK [P37]
PDGF-BB [3]
  FN/PDGF-BB binding inhibition: 0.0%
[2]
  Effect of nitrosative stress on the concentration response (in words): left shift
  Stress (%) Max dilation: 45%
[1]; arcade and terminal arterioles
  Effect of beta-adrenergic blockade on dilation (in words): prevented vasodilation
[1]; terminal arterioles
  Control (%) Max dilation: 19%

## YILRWRPK [P18]
PDGF-BB [3]
  FN/PDGF-BB binding inhibition: 26%
[1]; arcade and terminal arterioles
  Effect of beta-adrenergic blockade on dilation (in words): prevented vasodilation
[1]; terminal arterioles
  Control Dose Max dilation: 10^−8M
  Control (%) Max dilation: 26%

## nitroprusside [reference compound]
[2]
  Vasoactive response after stress compared with before (in words): not compromised
